Measurements taken from ChEMBL document CHEMBL3632560, “1,4-Oxazine β-Secretase 1 (BACE1) Inhibitors: From Hit Generation to Orally Bioavailable Brain Penetrant Leads” (J Med Chem, 2015).

Key:
[1] = Dissociation constant, pKa of the compound by potentiometric titration assay; assay type: physicochemical
[2] = Drug metabolism in human liver microsomes at 1 uM after 15 min by HPLC-MS/MS analysis; assay type: ADME; conditions: read-out: Drug metabolism
[3] = Drug metabolism in mouse liver microsomes at 1 uM after 15 min by HPLC-MS/MS analysis; assay type: ADME; conditions: read-out: Drug metabolism
MDR1 (human) = test: Apparent permeability across apical to basolateral side in pig LLC cells transfected with human MDR1 at 5 uM by HPLC-MS/MS analysis; assay type: ADME, cell-based, Sus scrofa; conditions: LLC-PK1
[4] = Distribution coefficient, logD of the compound by chromatography; assay type: physicochemical; conditions: octanol/water
[5] = Drug metabolism in dog liver microsomes at 1 uM after 15 min by HPLC-MS/MS analysis; assay type: ADME, Canis lupus familiaris; conditions: read-out: Drug metabolism
Method in brief: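 Final solvent 0.01% DMSO and 0.5% acetonitrile. Reaction started with NADPH and quenched with acetonitrile at 15 min. Percent metabolized is parent loss measured by HPLC-MS/MS.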

[6] = Ratio of drug level in brain to plasma of pathogen free CD1 Swiss mouse at 10 mg/kg, po; assay type: ADME, organism-based
Method in brief: (§1)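 Fasted male CD1 Swiss SPF mice dosed 10 mg/kg p.o. (n=6) in 20% HPβCD at pH 3.9 or 20% SBEβCD at pH 3.5. Plasma and brain taken at 2, 4 and 7 h. One hemisphere used for drug bioanalysis; the other was homogenized for Aβ42 and Aβ total by sandwich immunoassay. Kp calculated from AUC0-last.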

[7] = Drug uptake in pathogen free CD1 Swiss mouse brain at 10 mg/kg, po after 4 hrs; assay type: ADME, organism-based; conditions: read-out: Drug uptake; method in brief: as §1
[8] = Elimination half-life in Beagle dog at 2.5 mg/kg, po; assay type: ADME, organism-based, Canis lupus familiaris; conditions: in vivo, read-out: beta t1/2 (converted)
Method in brief: (§2)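 Fasted Beagle dogs, 2 male and 2 female per dose group, given doses from 0.08 to 10 mg/kg in 20% HPβCD at pH 3.5. Plasma drug levels followed over time to give Cmax, Tmax and T½. CSF Aβ42 measured by MesoScale electrochemiluminescence for up to 50 h after dosing.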

[9] = Cmax in Beagle dog at 2.5 mg/kg, po; assay type: ADME, organism-based, Canis lupus familiaris; set-up: dose 2.5 mg/kg, route oral; conditions: in vivo; method in brief: as §2
[10] = Tmax in Beagle dog at 2.5 mg/kg, po; assay type: ADME, organism-based, Canis lupus familiaris; conditions: in vivo; method in brief: as §2

Structure (SMILES)	pKa [1]	metabolised at 0.25 h, 1 µM [2]	metabolised at 0.25 h, 1 µM [3]	also measured
C[C@@]1(c2cccc(NC(=O)c3ccc(Cl)cn3)c2)COCC(N)=N1	9.6	0%	6%	–
C[C@]1(c2cc(NC(=O)c3ccc(Cl)cn3)ccc2F)N=C(N)CO[C@@H]1F	7.9	0%	17%	Papp A→B at 5 µM (MDR1 (human)): 8.5 ×10⁻⁶ cm/s; metabolised at 0.25 h, 1 µM [5]: 7%
Cc1cc(Cl)cnc1C(=O)Nc1ccc(F)c([C@@]2(C)N=C(N)CO[C@@H]2F)c1	7.4	16%	98%	Papp A→B at 5 µM (MDR1 (human)): 9.3 ×10⁻⁶ cm/s; metabolised at 0.25 h, 1 µM [5]: 21%
C[C@]1(c2cc(NC(=O)c3ccc(C#N)cn3)ccc2F)N=C(N)CO[C@@H]1F	7.9	0%	2%	metabolised at 0.25 h, 1 µM [5]: 0%; Kp [6]: 0.33; half-life [8]: 25 h; concentration at 4 h [7]: 98 ng/g; Cmax [9]: 571 ng/mL; Tmax [10]: 2.5 h
CC1(c2ccccc2)COCC(N)=N1 (stereo not drawn)	9.8	–	–	–
C[C@]1(c2cc(N)ccc2F)N=C(N)CO[C@@H]1F	8.1	–	–	–
C[C@]1(c2cc(N)ccc2F)N=C(N)CO[C@H]1C(F)(F)F	8	–	–	–

More lines, main results first:

pKa [1]	metabolised at 0.25 h, 1 µM [2]	metabolised at 0.25 h, 1 µM [3]	Structure (SMILES)	also measured
9	1%	6%	COc1cnc(C(=O)Nc2ccc(F)c([C@]3(C)COCC(N)=N3)c2)cn1	Papp A→B at 5 µM (MDR1 (human)): 3.7 ×10⁻⁶ cm/s
7.6	–	–	COc1cnc(C(=O)Nc2ccc(F)c([C@@]3(C)N=C(N)CO[C@H]3F)c2)cn1	–
7.8	31%	3%	COc1cnc(C(=O)Nc2ccc(F)c([C@@]3(C)N=C(N)CO[C@@H]3F)c2)cn1	chromatographic logD [4]: 2.04; metabolised at 0.25 h, 1 µM [5]: 70%; Kp [6]: 0.65; concentration at 4 h [7]: 195 ng/g
6.8	–	–	COc1cnc(C(=O)Nc2ccc(F)c([C@@]3(C)N=C(N)CO[C@@]3(F)C(F)(F)F)c2)cn1	chromatographic logD [4]: 3.43
6.9	–	–	COc1cnc(C(=O)Nc2ccc(F)c([C@@]3(C)N=C(N)CO[C@]3(F)C(F)(F)F)c2)cn1	–
7.8	–	–	COc1cnc(C(=O)Nc2ccc(F)c([C@@]3(C4CC4)N=C(N)CO[C@@H]3F)c2)cn1	–
2.6	–	–	COc1cnc(C(=O)Nc2ccnc([C@@]3(C)N=C(N)CO[C@@H]3F)c2)cn1 (racemic)	–
2.8	–	–	COc1cnc(C(=O)Nc2cc([C@@]3(C)N=C(N)CO[C@@H]3F)ccn2)cn1 (racemic)	–
